Laboratory results published in ChEMBL document CHEMBL3244152, “Pivaloyl esters of N,N-dialkylated dopamine congeners. Central dopamine-receptor stimulating activity” (1978).
Active and inactive are the calls of the source. The rule behind the calls is not given here.

How the values were obtained:
[1] = system: Rattus norvegicus; assay: Effect on motor activity in reserpinized Sprague-Dawley rat assessed as stereotyped movements at 200 umolkg, po measured every 5 mins for 2 hrs by motility meter method; type: functional, organism-based
In short: (§1)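 Male Sprague-Dawley rats (200–350 g) were given reserpine 10 mg/kg ip 6 h before testing. Drug in 0.9% saline (neutral pH, 10 mL/kg) was given at 20 μmol/kg sc in the neck or 200 μmol/kg po by stomach tube. Rats were caged singly in motility meters at once, with counts recorded per 5-min period over 2 h; means n = 4-5.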

[2] = system: Rattus norvegicus; assay: Stimulation of dopamine receptor in sc dosed Sprague-Dawley rat assessed as reduction in Dopa accumulation in straitum by spectrofluorimetry; type: functional; details: read-out: ID50 (the source's name)
In short: (§2)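 Pooled regions from two brains went to perchloric acid extraction, cation exchange and Dopa spectrofluorimetry. Dose giving 50% Dopa decrease came from least-squares double-reciprocal plots (1/% change vs 1/dose).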

[3] = system: Rattus norvegicus; assay: Stimulation of dopamine receptor in sc dosed Sprague-Dawley rat assessed as reduction in Dopa accumulation in limbic forebrain by spectrofluorimetry; type: functional; details: Limbic system, read-out: ID50 (the source's name); in short: as §2
[4] = system: Rattus norvegicus; assay: Effect on motor activity in reserpinized Sprague-Dawley rat assessed as stereotyped movements at 20 umolkg, sc measured every 5 mins for 2 hrs by motility meter method; type: functional, organism-based; in short: as §1
[5] = system: Rattus norvegicus; assay: Stimulation of dopamine receptor in Sprague-Dawley rat assessed as reduction in Dopa accumulation in at 1 mg/kg, sc by spectrofluorimetry; type: functional, organism-based; parameters: dose 1 mg/kg
[6] = system: Rattus norvegicus; assay: Effect on motor activity in reserpinized Sprague-Dawley rat assessed as stereotyped movements at 2 umolkg, sc measured every 5 mins for 2 hrs by motility meter method; type: functional, organism-based
In short: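 Male Sprague-Dawley rats (200–350 g) given reserpine 10 mg/kg ip 6 h before testing. Drug dissolved in saline (0.9%), neutral pH, 10 mL/kg, injected sc in the neck. Each rat then placed alone in a test cage inside a motility meter. Counts were recorded per 5-min period for 2 h, with gross behavior watched through a mirror. Means, n = 4-5.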

[7] = system: Rattus norvegicus; assay: Effect on motor activity in reserpinized Sprague-Dawley rat assessed as stereotyped movements at 20 umolkg, sc measured up to 10 mins by motility meter method; type: functional, organism-based; in short: as §1

For `CCCN(CCC)CCc1ccc(O)c(O)c1`, the Activity [1] was “inactive”, the ED50 [2] was 20 µmol/kg and the ED50 [3] was 25 µmol/kg.

`CCCN(CCC)CCc1ccc(OC(=O)C(C)(C)C)c(OC(=O)C(C)(C)C)c1` was tested, and the Activity [1] was “inactive”, the Activity [4] was “Active” and the ED50 [2] was 33 µmol/kg. It also gave an ED50 [3] of 28 µmol/kg.

In the case of `CCCN(CCC)CCc1cccc(O)c1`, the Activity [1] is reported as “inactive”, the Activity [4] is reported as “Active” and the ED50 [2] is reported as 1.8 µmol/kg. For the same molecule, the ED50 [3] was 5.7 µmol/kg.

`CC(N)Cc1ccccc1` (configuration not stated) was tested, and the Activity [5] was “inactive”.

For `CCN(CC)CCc1ccc(OC(=O)C(C)(C)C)c(OC(=O)C(C)(C)C)c1`, the Activity [1] was “inactive”, the Activity [4] was “inactive” and the ED50 [2] was over 27 µmol/kg. For the same molecule, the ED50 [3] was over 27 µmol/kg.

For `CN1CCc2cccc3c2[C@H]1Cc1ccc(O)c(O)c1-3` [APOMORPHINE], the ED50 [2] was 0.23 µmol/kg, the ED50 [3] was 0.23 µmol/kg and the Activity [6] was “Active”.

For `CCCN(CCC)CCc1cccc(OC(=O)C(C)(C)C)c1`, the Activity [1] was “inactive”, the Activity [4] was “Active” and the ED50 [2] was 1.8 µmol/kg. The Activity [7] was “inactive” and the ED50 [3] was 2.7 µmol/kg.

`CCCN(CCC)CCc1cccc(OC)c1` was tested, and the Activity [1] was “inactive”, the Activity [4] was “inactive” and the ED50 [2] was over 45 µmol/kg. For the same molecule, the ED50 [3] was over 45 µmol/kg.

In the case of `CN1CCc2cccc3c2[C@H]1Cc1ccc(OC(=O)C(C)(C)C)c(OC(=O)C(C)(C)C)c1-3`, the Activity [6] is reported as “Active”.

`CCCCN(CCCC)CCc1ccc(OC(=O)C(C)(C)C)c(OC(=O)C(C)(C)C)c1` was tested, and the Activity [1] was “inactive”, the Activity [4] was “inactive” and the ED50 [2] was over 180 µmol/kg. For the same molecule, the ED50 [3] was over 180 µmol/kg.

With `CN(C)CCc1ccc(OC(=O)C(C)(C)C)c(OC(=O)C(C)(C)C)c1` the Activity [1] was “inactive”, the Activity [4] was “inactive” and the ED50 [2] was over 45 µmol/kg. It also gave an ED50 [3] of over 45 µmol/kg.
